The source of these data is ChEMBL document CHEMBL5696442, “Discovery of type II inhibitors of TGFβ-activated kinase 1 (TAK1) and mitogen-activated protein kinase kinase kinase kinase 2 (MAP4K2)” (J Med Chem, 2015).

The target of experiment [1] is T1, Interleukin-1 receptor-associated kinase 4 (Homo sapiens) (UniProt Q9NWZ3).
T1 sequence (whole entry): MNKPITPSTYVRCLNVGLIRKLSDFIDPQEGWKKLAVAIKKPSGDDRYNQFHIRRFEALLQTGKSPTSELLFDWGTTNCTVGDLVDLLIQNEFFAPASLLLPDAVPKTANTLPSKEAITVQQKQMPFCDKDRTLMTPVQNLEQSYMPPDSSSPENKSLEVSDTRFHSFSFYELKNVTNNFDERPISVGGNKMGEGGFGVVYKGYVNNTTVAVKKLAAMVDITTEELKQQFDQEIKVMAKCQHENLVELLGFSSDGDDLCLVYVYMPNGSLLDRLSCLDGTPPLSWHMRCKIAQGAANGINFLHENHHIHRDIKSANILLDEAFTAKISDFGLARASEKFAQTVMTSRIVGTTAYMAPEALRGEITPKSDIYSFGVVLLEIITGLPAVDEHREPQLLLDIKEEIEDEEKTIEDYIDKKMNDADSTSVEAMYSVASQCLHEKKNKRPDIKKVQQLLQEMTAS
In words: Inhibition of IRAK4 Lys2 labeling site in human A-375 cells at 0.5 uM by KiNativ Profiling analysis relative to control. It is filed as cell-based.

The target in experiment [2] is Tyrosine-protein kinase ABL1 (Homo sapiens, UniProt P00519). Nature of the experiment: Inhibition of phosphorylated ABL1 (unknown origin) at 1 uM by Ambit Kinomescan binding assay relative to control; values are per cent of control.
Tyrosine-protein kinase ABL1, sequence (P00519 whole entry): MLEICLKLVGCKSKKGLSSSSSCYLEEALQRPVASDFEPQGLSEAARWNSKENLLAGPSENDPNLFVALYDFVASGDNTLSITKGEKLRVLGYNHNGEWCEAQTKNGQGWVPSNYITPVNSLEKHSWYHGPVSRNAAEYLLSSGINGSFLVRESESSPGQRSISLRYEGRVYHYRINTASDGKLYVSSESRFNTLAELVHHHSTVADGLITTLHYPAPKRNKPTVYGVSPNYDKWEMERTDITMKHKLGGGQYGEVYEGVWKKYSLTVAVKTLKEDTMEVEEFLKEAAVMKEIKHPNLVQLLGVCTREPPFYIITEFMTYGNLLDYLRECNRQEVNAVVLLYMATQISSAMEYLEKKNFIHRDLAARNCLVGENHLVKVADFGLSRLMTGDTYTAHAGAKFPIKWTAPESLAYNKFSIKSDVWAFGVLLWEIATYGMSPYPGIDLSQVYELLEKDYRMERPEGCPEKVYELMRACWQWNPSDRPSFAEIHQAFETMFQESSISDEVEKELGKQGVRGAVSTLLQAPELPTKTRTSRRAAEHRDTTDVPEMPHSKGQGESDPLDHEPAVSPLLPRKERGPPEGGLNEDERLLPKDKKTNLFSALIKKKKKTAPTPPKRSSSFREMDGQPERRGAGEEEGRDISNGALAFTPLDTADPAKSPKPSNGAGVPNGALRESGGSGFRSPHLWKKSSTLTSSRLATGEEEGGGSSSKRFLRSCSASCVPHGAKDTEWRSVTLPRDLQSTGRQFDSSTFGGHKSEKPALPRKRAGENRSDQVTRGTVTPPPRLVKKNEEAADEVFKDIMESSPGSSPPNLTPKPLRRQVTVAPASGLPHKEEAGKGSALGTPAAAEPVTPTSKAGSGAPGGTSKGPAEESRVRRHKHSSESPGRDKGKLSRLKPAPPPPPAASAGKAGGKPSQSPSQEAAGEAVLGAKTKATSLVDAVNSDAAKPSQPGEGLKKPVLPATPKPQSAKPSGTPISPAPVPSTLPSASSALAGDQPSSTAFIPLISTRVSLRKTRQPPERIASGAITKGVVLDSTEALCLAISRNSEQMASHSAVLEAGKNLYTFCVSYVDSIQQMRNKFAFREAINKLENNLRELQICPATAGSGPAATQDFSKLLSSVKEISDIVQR
Experiment [3] deals with Atypical kinase COQ8A, mitochondrial (Homo sapiens) (UniProt Q8NI60). Nature of the experiment: Inhibition of ADCK3 (unknown origin) at 10 uM by Ambit Kinomescan binding assay.
Atypical kinase COQ8A, mitochondrial (Homo sapiens), sequence (Q8NI60 163-647 limits assumed): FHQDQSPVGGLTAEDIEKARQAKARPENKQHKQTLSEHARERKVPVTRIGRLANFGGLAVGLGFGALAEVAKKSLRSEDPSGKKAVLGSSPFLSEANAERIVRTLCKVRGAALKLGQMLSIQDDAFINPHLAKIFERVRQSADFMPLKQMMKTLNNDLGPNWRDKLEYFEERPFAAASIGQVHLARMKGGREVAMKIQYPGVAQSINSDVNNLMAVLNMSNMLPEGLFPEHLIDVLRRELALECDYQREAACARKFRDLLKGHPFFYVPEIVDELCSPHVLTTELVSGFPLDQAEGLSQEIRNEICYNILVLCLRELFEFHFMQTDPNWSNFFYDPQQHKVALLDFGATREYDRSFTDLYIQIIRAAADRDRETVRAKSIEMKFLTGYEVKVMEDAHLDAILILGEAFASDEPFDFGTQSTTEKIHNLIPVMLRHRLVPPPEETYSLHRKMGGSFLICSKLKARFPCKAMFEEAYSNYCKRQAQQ
In experiment [4] the target is Serine/threonine-protein kinase pim-3 (Homo sapiens) (UniProt Q86V86). Nature of the experiment: Inhibition of PIM3 (unknown origin) at 10 uM by Ambit Kinomescan binding assay.
For experiment [5], the target named is T2, Mitogen-activated protein kinase kinase kinase 15 (Homo sapiens) (UniProt Q6ZN16).
T2 sequence (whole entry): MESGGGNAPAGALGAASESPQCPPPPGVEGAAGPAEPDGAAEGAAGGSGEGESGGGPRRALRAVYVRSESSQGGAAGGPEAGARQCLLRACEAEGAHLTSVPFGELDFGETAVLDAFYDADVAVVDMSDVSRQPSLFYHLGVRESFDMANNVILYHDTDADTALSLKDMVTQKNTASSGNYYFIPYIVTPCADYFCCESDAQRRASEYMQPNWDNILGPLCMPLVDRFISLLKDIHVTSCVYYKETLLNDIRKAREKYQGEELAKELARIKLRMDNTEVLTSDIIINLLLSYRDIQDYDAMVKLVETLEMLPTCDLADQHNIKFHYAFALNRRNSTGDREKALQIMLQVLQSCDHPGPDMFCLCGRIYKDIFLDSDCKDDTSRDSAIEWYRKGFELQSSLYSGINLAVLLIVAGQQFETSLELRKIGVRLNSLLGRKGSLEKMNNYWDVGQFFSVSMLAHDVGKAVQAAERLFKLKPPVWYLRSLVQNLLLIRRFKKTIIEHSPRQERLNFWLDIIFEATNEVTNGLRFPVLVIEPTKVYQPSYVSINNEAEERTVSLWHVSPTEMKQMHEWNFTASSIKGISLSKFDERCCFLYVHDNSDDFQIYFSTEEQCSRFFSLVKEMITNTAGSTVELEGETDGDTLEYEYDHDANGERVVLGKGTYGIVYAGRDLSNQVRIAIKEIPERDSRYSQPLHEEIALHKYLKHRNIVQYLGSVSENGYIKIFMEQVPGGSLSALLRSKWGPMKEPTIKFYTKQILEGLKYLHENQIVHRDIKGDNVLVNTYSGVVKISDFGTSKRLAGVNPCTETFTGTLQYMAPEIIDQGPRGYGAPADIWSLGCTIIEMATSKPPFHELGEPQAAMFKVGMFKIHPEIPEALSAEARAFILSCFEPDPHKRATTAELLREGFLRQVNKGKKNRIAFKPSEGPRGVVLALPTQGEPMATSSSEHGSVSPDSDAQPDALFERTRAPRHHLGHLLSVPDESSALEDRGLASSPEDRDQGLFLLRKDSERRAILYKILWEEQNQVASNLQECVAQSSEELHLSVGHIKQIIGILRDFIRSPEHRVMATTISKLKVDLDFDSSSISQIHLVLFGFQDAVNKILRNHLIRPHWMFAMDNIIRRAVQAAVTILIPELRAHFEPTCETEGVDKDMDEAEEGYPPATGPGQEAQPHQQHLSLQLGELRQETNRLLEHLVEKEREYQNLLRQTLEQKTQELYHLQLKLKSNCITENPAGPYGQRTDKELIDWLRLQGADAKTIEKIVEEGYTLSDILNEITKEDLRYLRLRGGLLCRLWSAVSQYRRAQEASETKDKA
Nature of the experiment: Inhibition of MAP3K15 Lys1 labeling site harbouring IAIKEIPER in human A-375 cells at 5 uM by KiNativ Profiling analysis relative to control. It is filed as cell-based.

Experiment [6] deals with Rho-associated protein kinase 1 (Homo sapiens) (UniProt Q13464). Nature of the experiment: Inhibition of ROCK1 Lys2 labeling site in human A-375 cells at 0.5 uM by KiNativ Profiling analysis relative to control. It is filed as cell-based. Summed up:
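Live A375 melanoma cells were treated with compound at 5 or 0.5 μM, then lysed. Lysates were labeled with a lysine-reactive ATP or ADP-biotin probe. Read-out was the compound's protection of kinase labeling sites from probe labeling (KiNativ).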

The target in experiment [7] is Mitogen-activated protein kinase 7 (Homo sapiens) (UniProt Q13164). In words: Inhibition of Erk5 Lys2 labeling site in human Huh-7 cell lysate at 1 uM by KiNativ Profiling analysis relative to control. It is filed as subcellular.
Mitogen-activated protein kinase 7 (Homo sapiens), sequence (Q13164 2-816 limits assumed): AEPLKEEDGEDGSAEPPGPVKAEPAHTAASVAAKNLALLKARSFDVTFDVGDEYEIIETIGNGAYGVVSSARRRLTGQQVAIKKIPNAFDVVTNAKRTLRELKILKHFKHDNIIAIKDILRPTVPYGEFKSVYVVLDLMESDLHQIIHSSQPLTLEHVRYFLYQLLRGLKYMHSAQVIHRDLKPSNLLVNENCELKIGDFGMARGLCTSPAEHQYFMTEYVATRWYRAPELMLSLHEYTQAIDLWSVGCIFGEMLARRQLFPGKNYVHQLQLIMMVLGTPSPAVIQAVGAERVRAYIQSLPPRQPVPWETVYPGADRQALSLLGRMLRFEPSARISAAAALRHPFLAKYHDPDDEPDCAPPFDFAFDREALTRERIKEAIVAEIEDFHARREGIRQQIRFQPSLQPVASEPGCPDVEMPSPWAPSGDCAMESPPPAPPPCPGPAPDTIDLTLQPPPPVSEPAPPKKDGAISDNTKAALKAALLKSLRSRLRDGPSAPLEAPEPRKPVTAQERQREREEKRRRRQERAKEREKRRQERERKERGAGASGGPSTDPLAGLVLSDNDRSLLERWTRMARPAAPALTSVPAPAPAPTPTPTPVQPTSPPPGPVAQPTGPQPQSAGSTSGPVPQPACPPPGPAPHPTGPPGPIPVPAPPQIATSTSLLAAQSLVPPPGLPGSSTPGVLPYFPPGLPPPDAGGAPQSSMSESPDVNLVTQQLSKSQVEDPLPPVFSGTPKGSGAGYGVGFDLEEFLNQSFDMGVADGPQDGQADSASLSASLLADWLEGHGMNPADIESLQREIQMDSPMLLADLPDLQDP

Active and inactive are the calls of the source. The rule behind the calls is not given here.

Rho-associated protein kinase 1 (Homo sapiens), sequence (Q13464 2-1354 limits assumed): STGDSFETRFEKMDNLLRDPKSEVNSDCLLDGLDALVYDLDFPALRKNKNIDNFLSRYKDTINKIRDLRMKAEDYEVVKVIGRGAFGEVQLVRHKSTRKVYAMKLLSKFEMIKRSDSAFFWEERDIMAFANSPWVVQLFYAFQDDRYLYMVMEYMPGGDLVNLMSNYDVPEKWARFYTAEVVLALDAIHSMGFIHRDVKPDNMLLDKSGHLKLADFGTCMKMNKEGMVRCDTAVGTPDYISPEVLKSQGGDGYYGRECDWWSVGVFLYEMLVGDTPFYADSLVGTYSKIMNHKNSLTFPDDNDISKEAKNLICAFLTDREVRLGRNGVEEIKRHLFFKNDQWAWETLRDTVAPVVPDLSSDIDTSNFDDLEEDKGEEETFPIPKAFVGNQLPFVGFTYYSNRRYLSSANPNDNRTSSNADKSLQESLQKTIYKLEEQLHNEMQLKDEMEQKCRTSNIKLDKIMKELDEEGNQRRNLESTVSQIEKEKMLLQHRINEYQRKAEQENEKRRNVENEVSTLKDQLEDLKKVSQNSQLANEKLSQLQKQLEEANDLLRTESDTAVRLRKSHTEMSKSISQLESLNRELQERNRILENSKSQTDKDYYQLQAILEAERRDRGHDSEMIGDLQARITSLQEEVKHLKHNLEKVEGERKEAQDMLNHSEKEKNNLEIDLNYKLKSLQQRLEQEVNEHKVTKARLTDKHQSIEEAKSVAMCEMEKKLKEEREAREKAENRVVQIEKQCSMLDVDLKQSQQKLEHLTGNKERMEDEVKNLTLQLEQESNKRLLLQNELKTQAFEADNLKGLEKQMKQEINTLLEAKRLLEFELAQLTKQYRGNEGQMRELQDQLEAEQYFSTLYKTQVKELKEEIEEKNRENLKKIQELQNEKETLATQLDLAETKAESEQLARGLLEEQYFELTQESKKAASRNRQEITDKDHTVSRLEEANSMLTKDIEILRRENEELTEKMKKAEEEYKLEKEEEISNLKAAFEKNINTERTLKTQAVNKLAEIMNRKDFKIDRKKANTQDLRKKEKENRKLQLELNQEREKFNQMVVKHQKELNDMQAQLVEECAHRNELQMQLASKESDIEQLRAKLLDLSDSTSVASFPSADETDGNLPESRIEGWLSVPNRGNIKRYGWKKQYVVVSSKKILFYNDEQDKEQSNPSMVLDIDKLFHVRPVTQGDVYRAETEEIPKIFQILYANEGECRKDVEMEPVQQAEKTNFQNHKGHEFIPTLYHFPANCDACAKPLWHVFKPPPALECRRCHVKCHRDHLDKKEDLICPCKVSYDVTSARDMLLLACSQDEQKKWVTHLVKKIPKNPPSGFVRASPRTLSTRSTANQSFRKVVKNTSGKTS

The inhibition is the relative decrease from the control value, in per cent. As for `CCN1CCN(Cc2ccc(NC(=O)c3ccc(C)c(/C=C/c4cnc5[nH]ccc5c4OC)c3)cc2C(F)(F)F)CC1`, the inhibition in experiment [1] was determined as 10.3%. In experiment [2], this compound came in with a % of control of 0.7%.
As for `CCN1CCN(Cc2ccc(NC(=O)c3ccc(C)c(Oc4ccnc5[nH]ccc45)c3)cc2C(F)(F)F)CC1`, the inhibition result in experiment [3] and in experiment [4] was “inactive” each time. The values for the inhibition in experiment [5] and in experiment [6] were -0.6% and 2.3%, respectively.
As to `CNc1cc(Oc2cc(C(=O)Nc3cc(N4CCN(C)CC4)cc(C(F)(F)F)c3)ccc2C)ncn1`, in experiment [7], the inhibition is -6.5%.
